Experimental data: ChEMBL document CHEMBL4118152, “Discovery of Potent and Selective Periphery-Restricted Quinazoline Inhibitors of the Cyclic Nucleotide Phosphodiesterase PDE1” (J Med Chem, 2018)

What was measured:
BCRP (ABCG2) = BCRP (ABCG2) (Homo sapiens, UniProt Q9UNQ0); assay: Substrate activity at BCRP (unknown origin) assessed as efflux ratio; conditions: not told
[1] = Fraction unbound in Wistar Hannover rat plasma at 1 mg/kg, sc measured at 2 hrs post dose by LC-MS/MS analysis; format: ADME, organism-based; conditions: in vivo
[2] = biological target: High affinity choline transporter 1 (Homo sapiens) (UniProt Q9GZV3); assay: Displacement of [3H]hemicholinium-3 from recombinant human Choline Transporter at 10 uM after 60 mins by scintillation counting analysis relative to control
[3] = Ratio of fraction unbound in Wistar Hannover rat brain to plasma at 1 mg/kg, sc measured at 1 hr post dose by LC-MS/MS analysis; format: ADME, organism-based; conditions: in vivo
[4] = biological target: 5-hydroxytryptamine receptor 7 (Homo sapiens) (UniProt P34969); assay: Inhibition of human 5-HT7 receptor at 10 uM relative to control
5-hydroxytryptamine receptor 7 (Homo sapiens), sequence (P34969 whole entry): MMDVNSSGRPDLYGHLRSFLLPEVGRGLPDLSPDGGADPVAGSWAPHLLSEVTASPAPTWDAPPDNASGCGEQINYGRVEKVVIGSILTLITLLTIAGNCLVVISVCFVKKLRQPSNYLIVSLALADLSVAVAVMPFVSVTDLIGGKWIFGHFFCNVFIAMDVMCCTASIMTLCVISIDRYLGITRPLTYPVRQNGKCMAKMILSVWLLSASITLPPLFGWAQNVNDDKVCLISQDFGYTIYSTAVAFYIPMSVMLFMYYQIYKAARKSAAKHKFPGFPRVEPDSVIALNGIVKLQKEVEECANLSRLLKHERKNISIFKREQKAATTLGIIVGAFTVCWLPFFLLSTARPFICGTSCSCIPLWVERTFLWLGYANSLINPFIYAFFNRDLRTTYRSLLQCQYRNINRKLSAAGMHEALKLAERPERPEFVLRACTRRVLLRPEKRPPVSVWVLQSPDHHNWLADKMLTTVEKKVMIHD

[5] = biological target: Prostaglandin G/H synthase 2 (Homo sapiens) (UniProt P35354); assay: Inhibition of recombinant human cyclooxygenase 2 using arachidonic acid/ADHP as substrate at 10 uM after 5 mins by Fluorimetric method relative to control
Prostaglandin G/H synthase 2 (Homo sapiens), sequence (P35354 whole entry): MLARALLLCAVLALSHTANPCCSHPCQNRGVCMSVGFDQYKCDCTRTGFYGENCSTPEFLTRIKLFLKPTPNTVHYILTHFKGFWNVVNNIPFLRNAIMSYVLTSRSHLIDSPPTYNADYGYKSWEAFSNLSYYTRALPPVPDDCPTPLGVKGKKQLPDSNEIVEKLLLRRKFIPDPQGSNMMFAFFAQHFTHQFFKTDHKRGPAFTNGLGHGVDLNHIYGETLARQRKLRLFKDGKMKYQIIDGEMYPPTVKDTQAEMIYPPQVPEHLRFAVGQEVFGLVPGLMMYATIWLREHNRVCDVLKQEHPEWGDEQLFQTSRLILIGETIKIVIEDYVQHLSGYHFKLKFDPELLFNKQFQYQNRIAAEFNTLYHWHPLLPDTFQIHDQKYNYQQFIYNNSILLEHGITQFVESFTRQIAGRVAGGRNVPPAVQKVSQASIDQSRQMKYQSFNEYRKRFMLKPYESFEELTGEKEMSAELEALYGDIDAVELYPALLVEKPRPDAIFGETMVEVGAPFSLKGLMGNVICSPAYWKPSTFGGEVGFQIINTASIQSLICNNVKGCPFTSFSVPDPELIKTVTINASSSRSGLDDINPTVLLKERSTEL

[6] = biological target: Alpha-2A adrenergic receptor (Homo sapiens) (UniProt P08913); assay: Inhibition of human alpha2A receptor at 10 uM relative to control
Alpha-2A adrenergic receptor (Homo sapiens), sequence (P08913 whole entry): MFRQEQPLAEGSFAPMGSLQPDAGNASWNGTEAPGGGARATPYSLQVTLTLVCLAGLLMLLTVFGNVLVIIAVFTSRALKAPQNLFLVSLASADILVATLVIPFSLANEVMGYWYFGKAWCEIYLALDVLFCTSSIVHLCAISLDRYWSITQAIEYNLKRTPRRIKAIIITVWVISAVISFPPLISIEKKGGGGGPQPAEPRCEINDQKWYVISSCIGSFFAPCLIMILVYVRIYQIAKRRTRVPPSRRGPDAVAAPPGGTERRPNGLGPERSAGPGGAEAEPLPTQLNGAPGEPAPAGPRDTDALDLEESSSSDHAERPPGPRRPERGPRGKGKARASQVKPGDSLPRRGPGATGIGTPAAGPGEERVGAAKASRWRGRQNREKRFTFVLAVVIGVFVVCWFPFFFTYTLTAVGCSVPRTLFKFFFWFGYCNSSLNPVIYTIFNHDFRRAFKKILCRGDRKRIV

[7] = biological target: Motilin receptor (Homo sapiens) (UniProt O43193); assay: Inhibition of human Motilin receptor at 10 uM relative to control
Motilin receptor (Homo sapiens), sequence (O43193 whole entry): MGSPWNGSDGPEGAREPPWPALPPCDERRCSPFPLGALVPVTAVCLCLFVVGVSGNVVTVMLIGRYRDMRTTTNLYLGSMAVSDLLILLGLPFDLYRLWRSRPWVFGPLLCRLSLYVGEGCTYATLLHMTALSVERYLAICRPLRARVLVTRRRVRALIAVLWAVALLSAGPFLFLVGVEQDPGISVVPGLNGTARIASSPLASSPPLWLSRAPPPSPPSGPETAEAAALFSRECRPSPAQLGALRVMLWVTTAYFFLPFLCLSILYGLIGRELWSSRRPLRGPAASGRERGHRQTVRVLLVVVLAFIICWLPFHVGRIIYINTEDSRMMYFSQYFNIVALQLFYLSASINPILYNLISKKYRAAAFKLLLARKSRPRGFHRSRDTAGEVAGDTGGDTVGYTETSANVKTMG

[8] = Fraction unbound in Wistar Hannover rat brain at 1 mg/kg, sc measured at 2 hrs post dose by LC-MS/MS analysis; format: ADME, organism-based; conditions: in vivo
Homo sapiens [9] = organism: Homo sapiens; assay: Selectivity ratio of IC50 for full length recombinant human PDE4D3 to IC50 for full length recombinant human PDE1A
Outline: (§1)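 IC50s were measured against recombinant PDEs, all human except PDE6A (bovine). Each enzyme was given its appropriate cAMP or cGMP substrate at below 1/3 of its Km. IC50s are the mean of n = 3 or more. The selectivity ratio is the IC50 for the other PDE divided by the IC50 for PDE1B1 or PDE1A.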

[10] = biological target: Somatostatin receptor type 4 (Homo sapiens) (UniProt P31391); assay: Inhibition of human Somatostatin 4 receptor at 10 uM relative to control
Somatostatin receptor type 4 (Homo sapiens), sequence (P31391 whole entry): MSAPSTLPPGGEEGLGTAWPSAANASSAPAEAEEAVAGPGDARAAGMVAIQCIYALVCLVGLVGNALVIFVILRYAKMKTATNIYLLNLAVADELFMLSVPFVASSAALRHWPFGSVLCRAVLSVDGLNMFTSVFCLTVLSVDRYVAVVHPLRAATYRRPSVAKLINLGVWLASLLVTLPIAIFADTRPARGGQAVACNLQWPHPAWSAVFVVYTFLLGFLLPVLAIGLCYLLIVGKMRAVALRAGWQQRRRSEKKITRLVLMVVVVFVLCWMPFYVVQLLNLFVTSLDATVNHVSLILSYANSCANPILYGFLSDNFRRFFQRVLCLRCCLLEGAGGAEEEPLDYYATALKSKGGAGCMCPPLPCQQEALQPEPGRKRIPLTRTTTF

[11] = biological target: Histamine H1 receptor (Homo sapiens) (UniProt P35367); assay: Inhibition of human histamine H1 receptor at 10 uM relative to control
[12] = Fraction unbound in Wistar Hannover rat plasma at 1 mg/kg, sc measured at 4 hrs post dose by LC-MS/MS analysis; format: ADME, organism-based; conditions: in vivo
Homo sapiens [13] = organism: Homo sapiens; assay: Selectivity ratio of IC50 for full length recombinant human PDE5A1 to IC50 for full length recombinant human PDE1B1; outline: as §1
[14] = biological target: Glucocorticoid receptor (Homo sapiens) (UniProt P04150); assay: Inhibition of human glucocorticoid receptor at 10 uM relative to control
Homo sapiens [15] = organism: Homo sapiens; assay: Selectivity ratio of IC50 for full length recombinant human PDE3A1 to IC50 for full length recombinant human PDE1A; outline: as §1
[16] = biological target: cGMP-dependent 3',5'-cyclic phosphodiesterase (Homo sapiens, UniProt O00408); assay: Inhibition of full length recombinant human PDE2A1 using 3',5'-[3H]cGMP as substrate after 30 mins by scintillation proximity assay
cGMP-dependent 3',5'-cyclic phosphodiesterase, sequence (O00408 whole entry): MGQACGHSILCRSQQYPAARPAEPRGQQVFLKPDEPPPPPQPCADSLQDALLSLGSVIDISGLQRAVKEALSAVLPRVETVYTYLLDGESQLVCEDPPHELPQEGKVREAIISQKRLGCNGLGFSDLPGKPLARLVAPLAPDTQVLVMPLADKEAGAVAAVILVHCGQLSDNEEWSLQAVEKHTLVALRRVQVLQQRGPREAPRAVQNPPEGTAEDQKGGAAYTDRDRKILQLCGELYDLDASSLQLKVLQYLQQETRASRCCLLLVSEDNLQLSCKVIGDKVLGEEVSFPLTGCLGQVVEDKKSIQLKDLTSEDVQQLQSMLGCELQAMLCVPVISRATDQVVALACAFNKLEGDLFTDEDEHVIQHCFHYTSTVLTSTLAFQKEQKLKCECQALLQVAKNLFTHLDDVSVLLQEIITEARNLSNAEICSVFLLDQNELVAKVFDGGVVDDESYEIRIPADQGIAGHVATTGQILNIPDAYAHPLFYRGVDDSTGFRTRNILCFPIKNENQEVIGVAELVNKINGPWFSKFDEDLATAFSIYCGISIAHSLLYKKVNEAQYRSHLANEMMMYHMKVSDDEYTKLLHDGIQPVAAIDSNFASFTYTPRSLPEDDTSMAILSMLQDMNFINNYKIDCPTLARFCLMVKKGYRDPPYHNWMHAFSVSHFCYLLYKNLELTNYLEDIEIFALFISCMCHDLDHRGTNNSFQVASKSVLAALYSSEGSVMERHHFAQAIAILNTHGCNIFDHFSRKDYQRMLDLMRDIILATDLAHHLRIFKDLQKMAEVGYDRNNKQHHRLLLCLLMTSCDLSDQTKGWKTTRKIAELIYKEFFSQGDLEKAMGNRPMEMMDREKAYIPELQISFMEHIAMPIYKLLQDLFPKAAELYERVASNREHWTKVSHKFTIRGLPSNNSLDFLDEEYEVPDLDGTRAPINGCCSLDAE
Outline: (§2)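 Enzymes were human except PDE6A, which was bovine. Each was assayed with cAMP or cGMP substrate, as appropriate to the enzyme, at concentrations below 1/3 of Km. IC50 values are mean ± SEM from n = 3 or more.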

CYP2D6 = CYP2D6 (Homo sapiens, UniProt P10635); assay: Inhibition of CYP2D6 (unknown origin) at 10 uM relative to control; format: ADME
[17] = Fraction unbound in Wistar Hannover rat brain at 1 mg/kg, sc measured at 0.5 to 4 hrs post dose by LC-MS/MS analysis; format: ADME, organism-based
[18] = biological target: Angiotensin-converting enzyme (Homo sapiens) (UniProt P12821); assay: Inhibition of human angiotensin converting enzyme at 10 uM relative to control
Homo sapiens [19] = organism: Homo sapiens; assay: Selectivity ratio of IC50 for full length recombinant human PDE11A4 to IC50 for full length recombinant human PDE1A; outline: as §1
[20] = biological target: cAMP and cAMP-inhibited cGMP 3',5'-cyclic phosphodiesterase 10A (Homo sapiens, UniProt Q9Y233); assay: Inhibition of full length recombinant human PDE10A1 using 3',5'-[3H]cAMP as substrate after 30 mins by scintillation proximity assay; outline: as §2
[21] = Ratio of fraction unbound in Wistar Hannover rat brain to plasma at 1 mg/kg, sc measured at 0.5 hrs post dose by LC-MS/MS analysis; format: ADME, organism-based; conditions: in vivo
[22] = biological target: 5-hydroxytryptamine receptor 2A (Homo sapiens) (UniProt P28223); assay: Inhibition of human 5-HT2A receptor at 10 uM relative to control
5-hydroxytryptamine receptor 2A (Homo sapiens), sequence (P28223 whole entry): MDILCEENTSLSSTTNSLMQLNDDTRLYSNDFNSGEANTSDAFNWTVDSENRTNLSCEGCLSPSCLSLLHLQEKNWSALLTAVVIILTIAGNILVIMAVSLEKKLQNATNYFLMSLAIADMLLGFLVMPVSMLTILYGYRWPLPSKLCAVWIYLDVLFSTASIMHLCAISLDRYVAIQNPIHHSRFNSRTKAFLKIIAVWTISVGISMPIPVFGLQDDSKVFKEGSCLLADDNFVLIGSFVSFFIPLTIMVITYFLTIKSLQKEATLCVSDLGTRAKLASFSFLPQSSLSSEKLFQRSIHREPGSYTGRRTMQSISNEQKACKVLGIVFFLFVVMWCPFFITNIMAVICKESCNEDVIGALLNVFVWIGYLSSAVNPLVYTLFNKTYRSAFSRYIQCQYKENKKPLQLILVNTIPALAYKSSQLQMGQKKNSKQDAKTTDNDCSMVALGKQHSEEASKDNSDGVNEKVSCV

[23] = biological target: 5-hydroxytryptamine receptor 3A (Homo sapiens) (UniProt P46098); assay: Inhibition of human 5-HT3 receptor at 10 uM relative to control
[24] = biological target: Cholecystokinin receptor type A (Homo sapiens) (UniProt P32238); assay: Inhibition of human cholecystokinin CCK1 receptor at 10 uM relative to control
[25] = Drug uptake in Wistar Hannover rat cerebrospinal fluid at 1 mg/kg, sc measured at 4 hrs post dose by LC-MS/MS analysis; format: ADME, organism-based; conditions: in vivo, BLD = below limit of detection
Outline: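 Rats were dosed subcutaneously at 1 mg/kg. CSF, plasma and brain were sampled at 0.5, 1, 2 and 4 h post dose and analysed for drug concentration. Values are means at each time point.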

Homo sapiens [26] = organism: Homo sapiens; assay: Selectivity ratio of IC50 for full length recombinant human PDE2A1 to IC50 for full length recombinant human PDE1A; outline: as §1
Rattus norvegicus [27] = organism: Rattus norvegicus; assay: Inhibition of rat brain AMPA receptor assessed as [3H]AMPA uptake at 10 uM after 60 mins by scintillation counting analysis relative to control
Homo sapiens [28] = organism: Homo sapiens; assay: Inhibition of human GABA-B receptor at 10 uM relative to control
Homo sapiens [29] = organism: Homo sapiens; assay: Selectivity ratio of IC50 for full length recombinant human PDE9A1 to IC50 for full length recombinant human PDE1B1; outline: as §1
Rattus norvegicus [30] = organism: Rattus norvegicus; assay: Displacement of [3H]D888 from rat brain L-type calcium channel verapamil binding site at 10 uM after 30 mins by scintillation counting analysis relative to control
[31] = biological target: High affinity cGMP-specific 3',5'-cyclic phosphodiesterase 9A (Homo sapiens, UniProt O76083); assay: Inhibition of full length recombinant human PDE9A1 using 3',5'-[3H]cGMP as substrate after 30 mins by scintillation proximity assay; outline: as §2
High affinity cGMP-specific 3',5'-cyclic phosphodiesterase 9A, sequence (O76083 whole entry): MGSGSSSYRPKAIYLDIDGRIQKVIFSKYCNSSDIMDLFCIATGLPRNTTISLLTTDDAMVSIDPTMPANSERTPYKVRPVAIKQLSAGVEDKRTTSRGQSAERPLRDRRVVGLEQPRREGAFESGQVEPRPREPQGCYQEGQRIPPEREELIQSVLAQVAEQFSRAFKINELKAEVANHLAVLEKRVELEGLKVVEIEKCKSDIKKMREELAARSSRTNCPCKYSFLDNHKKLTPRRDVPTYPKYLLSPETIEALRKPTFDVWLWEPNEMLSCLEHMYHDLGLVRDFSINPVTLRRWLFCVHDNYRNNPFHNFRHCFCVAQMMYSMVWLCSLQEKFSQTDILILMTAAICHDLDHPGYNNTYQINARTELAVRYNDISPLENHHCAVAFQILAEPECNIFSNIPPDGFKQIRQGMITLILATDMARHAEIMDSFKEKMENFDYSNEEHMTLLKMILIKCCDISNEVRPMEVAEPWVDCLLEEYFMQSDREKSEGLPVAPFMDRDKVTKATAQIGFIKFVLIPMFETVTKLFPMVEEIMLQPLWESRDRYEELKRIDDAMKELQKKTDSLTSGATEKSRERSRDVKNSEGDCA

[32] = Selectivity ratio of IC50 for bovine retina PDE6A to IC50 for full length recombinant human PDE1A; outline: as §1
[33] = Ratio of fraction unbound in Wistar Hannover rat brain to plasma at 1 mg/kg, sc measured at 2 hrs post dose by LC-MS/MS analysis; format: ADME, organism-based; conditions: in vivo
[34] = Ratio of drug uptake in cerebrospinal fluid to fraction unbound in plasma in Wistar Hannover rat at 1 mg/kg, sc measured at 2 hrs post dose by LC-MS/MS analysis; format: ADME, organism-based, CSF/Plasma; conditions: in vivo
CYP3A4 = CYP3A4 (Homo sapiens, UniProt P08684); assay: Inhibition of CYP3A4 (unknown origin) at 10 uM relative to control; format: ADME
CYP3A4, sequence (P08684 whole entry): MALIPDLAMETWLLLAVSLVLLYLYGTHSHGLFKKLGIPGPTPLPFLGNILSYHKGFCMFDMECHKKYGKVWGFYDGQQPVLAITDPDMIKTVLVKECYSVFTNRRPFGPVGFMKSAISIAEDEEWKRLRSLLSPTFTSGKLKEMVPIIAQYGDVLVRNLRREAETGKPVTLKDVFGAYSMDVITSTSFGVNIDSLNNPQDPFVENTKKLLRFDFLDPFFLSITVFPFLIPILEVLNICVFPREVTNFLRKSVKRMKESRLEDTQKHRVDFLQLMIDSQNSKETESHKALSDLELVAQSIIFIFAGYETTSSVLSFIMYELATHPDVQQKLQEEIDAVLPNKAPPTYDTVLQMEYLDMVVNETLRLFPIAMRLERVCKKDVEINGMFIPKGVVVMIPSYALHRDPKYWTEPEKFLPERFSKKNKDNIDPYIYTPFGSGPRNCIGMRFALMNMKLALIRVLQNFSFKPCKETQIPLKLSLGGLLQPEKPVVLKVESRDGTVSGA

COc1ccc2c(N[C@@H](C)Cc3cc(C)[nH]n3)ncnc2c1OC
efflux ratio (BCRP (ABCG2)): 84
Cp(f) [1]: 40 nM
inhibition [2]: < 50%
Ratio [3]: 0.03
inhibition [4]: < 50%
inhibition [5]: < 50%
inhibition [6]: < 50%
inhibition [7]: < 50%
Drug uptake(free) [8]: 2 nM
Ratio IC50 (Homo sapiens [9]): 626
inhibition [10]: < 50%
inhibition [11]: < 50%
Cp(f) [12]: 7 nM
Ratio IC50 (Homo sapiens [13]): 5970
inhibition [14]: < 50%
Ratio IC50 (Homo sapiens [15]): 3170
IC50 [16]: 47600 nM
inhibition at 10 µM (CYP2D6): < 50%
fraction unbound [17]: 0.2
inhibition [18]: < 50%
Ratio IC50 (Homo sapiens [19]): 826
IC50 [20]: 409 nM
Ratio [21]: 0.04
inhibition [22]: < 50%
inhibition [23]: < 50%
inhibition [24]: < 50%
Drug uptake [25]: Bld
Ratio IC50 (Homo sapiens [26]): 1130
inhibition (Rattus norvegicus [27]): < 50%
inhibition (Homo sapiens [28]): < 50%
Ratio IC50 (Homo sapiens [29]): > 22000
inhibition (Rattus norvegicus [30]): < 50%
IC50 [31]: > 200 nM
Ratio IC50 [32]: > 3380
Ratio [33]: 0.05
Ratio [34]: 0.2
inhibition at 10 µM (CYP3A4): < 50%
